{"data": "Assay results collected from several papers", "organism": "Klebsiella pneumoniae", "note": "Protocols differ between the studies behind these lines."}
{"SMILES": "Cc1c(NC(=O)CC2=NC(=O)CS2)c(=O)n(-c2ccccc2)n1C", "observed": "microbial growth", "method": "well diffusion", "concentration": "100000 µg/mL", "quantity": "inhibition zone", "result": "25 mm"}
{"SMILES": "CNC(C)C1CCC(N)C(OC2C(N)CC(N)C(OC3OCC(C)(O)C(NC)C3O)C2O)O1 (stereo not shown)", "observed": "microbial growth", "method": "broth dilution", "strain": "ATCC700603", "quantity": "MIC", "result": "0.31 µM"}
{"SMILES": "CCCCS(=O)(=O)Oc1cccc2cccnc12", "observed": "microbial growth", "method": "broth dilution", "strain": "ATCC700603", "quantity": "IC50", "result": "171 µg/mL"}
{"SMILES": "NC[C@H]1O[C@H](O[C@H]2[C@H](O)[C@@H](O[C@H]3O[C@H](CO)[C@@H](O)[C@H](N)[C@H]3O)[C@H](N)C[C@@H]2N)[C@H](N)C[C@@H]1O", "observed": "microbial growth", "method": "broth dilution", "strain": "ATCC700603", "quantity": "MIC", "result": "1.3 µM"}
{"SMILES": "O=C(O)c1cn(C2CC2)c2cc(N3CCNCC3)c(F)cc2c1=O", "observed": "microbial killing", "method": "broth dilution", "quantity": "MBC", "result": "0.5 µg/mL"}
{"SMILES": "COc1cc(Cc2cnc(N)nc2N)cc(OC)c1OC", "observed": "microbial growth", "method": "broth dilution", "strain": "ATCC700603", "quantity": "MIC", "result": "20 µM"}
{"SMILES": "Cc1ccc(C(C)C)cc1O", "observed": "microbial growth", "method": "broth dilution", "strain": "ATCC700603", "quantity": "IC50", "result": "61.9 µg/mL"}
{"SMILES": "CCn1cc(C(=O)O)c(=O)c2ccc(C)nc21", "observed": "microbial growth", "method": "broth dilution", "strain": "ATCC700603", "quantity": "MIC", "result": "80 µM"}
{"SMILES": "Cc1ccc(C(C)C)cc1OCc1cn(-c2ccc(Cl)cc2)nn1", "observed": "microbial growth", "method": "broth dilution", "strain": "ATCC700603", "quantity": "IC50", "result": "206 µg/mL"}
{"SMILES": "CN[C@H](CC(C)C)C(=O)N[C@H]1C(=O)N[C@@H](CC(N)=O)C(=O)N[C@H]2C(=O)N[C@H]3C(=O)N[C@H](C(=O)N[C@H](C(=O)O)c4cc(O)cc(O)c4-c4cc3ccc4O)[C@H](O)c3ccc(c(Cl)c3)Oc3cc2cc(c3O[C@@H]2O[C@H](CO)[C@@H](O)[C@H](O)[C@H]2O[C@H]2C[C@](C)(N)[C@H](O)[C@H](C)O2)Oc2ccc(cc2Cl)[C@H]1O", "observed": "microbial killing", "method": "broth dilution", "strain": "ATCC43816", "quantity": "MBC", "result": "> 128 µM"}
{"SMILES": "N#CC(=Cc1ccccc1O)C1=NC(=O)C(=Cc2cn(-c3ccccc3)nc2-c2ccccc2)S1", "observed": "microbial growth", "method": "well diffusion", "concentration": "100000 µg/mL", "quantity": "inhibition zone", "result": "26 mm"}
{"SMILES": "Cc1ccc(C(C)C)cc1OS(=O)(=O)c1ccc([N+](=O)[O-])cc1", "observed": "microbial growth", "method": "broth dilution", "strain": "ATCC700603", "quantity": "IC50", "result": "463 µg/mL"}
{"SMILES": "Cc1ccc(-c2nn(-c3ccccc3)cc2C=C(C#N)C2=NC(=O)CS2)cc1", "observed": "microbial growth", "method": "well diffusion", "concentration": "100000 µg/mL", "quantity": "inhibition zone", "result": "21 mm"}
{"SMILES": "Cc1c(CN(C)C(=O)/C=C/c2cnc3c(c2)CC(CCN)C(=O)N3)oc2ccccc12.Cl (stereo not shown)", "observed": "microbial growth", "method": "broth dilution", "strain": "BAA2472", "quantity": "MIC", "result": "16 µg/mL"}
{"SMILES": "Cc1ccc(S(=O)(=O)Oc2cc(C(C)C)ccc2C)cc1", "observed": "microbial growth", "method": "broth dilution", "strain": "ATCC700603", "quantity": "IC50", "result": "279 µg/mL"}
{"SMILES": "CCOC(=O)c1c(N)csc1-c1cn(-c2ccccc2)nc1-c1ccc(C)cc1", "observed": "microbial growth", "method": "well diffusion", "concentration": "100000 µg/mL", "quantity": "inhibition zone", "result": "27 mm"}
